From ChEMBL document CHEMBL3865794, “Novel securinine derivatives as topoisomerase I based antitumor agents” (Eur J Med Chem, 2016)

Legend:
[1] = target: T1, DNA topoisomerase 1 (Homo sapiens) (UniProt P11387); assay: Inhibition of DNA topoisomerase 1 (unknown origin) assessed as reduction in relaxation of supercoiled pBR322 plasmid DNA at 100 uM incubated for 30 mins by agarose gel electrophoresis relative to control
T1 sequence (whole entry): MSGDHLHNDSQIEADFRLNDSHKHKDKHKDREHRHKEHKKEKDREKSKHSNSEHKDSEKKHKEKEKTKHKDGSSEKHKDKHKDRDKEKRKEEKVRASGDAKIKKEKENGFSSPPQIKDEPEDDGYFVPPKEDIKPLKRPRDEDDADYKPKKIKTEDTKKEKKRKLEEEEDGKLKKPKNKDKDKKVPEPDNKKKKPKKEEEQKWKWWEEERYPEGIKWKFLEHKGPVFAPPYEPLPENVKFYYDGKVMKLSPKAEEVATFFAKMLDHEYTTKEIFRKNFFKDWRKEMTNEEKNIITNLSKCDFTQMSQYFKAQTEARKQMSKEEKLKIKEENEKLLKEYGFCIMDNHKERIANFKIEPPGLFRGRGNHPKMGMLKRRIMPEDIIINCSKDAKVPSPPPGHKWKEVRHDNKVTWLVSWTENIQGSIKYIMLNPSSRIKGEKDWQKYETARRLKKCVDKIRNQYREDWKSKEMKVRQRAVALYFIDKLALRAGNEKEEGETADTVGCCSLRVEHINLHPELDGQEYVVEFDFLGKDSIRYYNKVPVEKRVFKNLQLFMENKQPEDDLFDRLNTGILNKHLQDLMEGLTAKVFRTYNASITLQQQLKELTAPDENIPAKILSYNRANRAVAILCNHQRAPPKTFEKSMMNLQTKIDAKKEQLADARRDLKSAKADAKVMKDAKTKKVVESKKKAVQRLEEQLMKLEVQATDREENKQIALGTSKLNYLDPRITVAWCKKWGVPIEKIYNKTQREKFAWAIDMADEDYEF
How it was run: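 Supercoiled pBR322 DNA incubated with Topo I in the presence or absence of compound for 30 min at 37 °C. Reaction stopped with dye solution of bromophenol blue, xylene cyanol and glycerol. Products run on 1% agarose in 1× TAE for 40 min, then EB-stained and UV-imaged. Inhibition rate derived from gel gray-scale analysis relative to control. Camptothecin served as positive control.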

[2] = Growth inhibition of human HeLa cells after 72 hrs by MTT assay; assay type: functional, cell-based
How it was run: (§1)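 Cells seeded at 5 × 10³ per well and incubated overnight in medium with 10% FBS. Medium then replaced with fresh medium containing compound at […] for 72 h. MTT (5 mg/mL stock, 20 µL per well) added for 4 h at 37 °C, formazan dissolved in DMSO, absorbance read at 570 nm. Each dose run in parallel triplicate. IC50 taken from mean absorbance versus concentration curves.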

[3] = Growth inhibition of human HepG2 cells after 72 hrs by MTT assay; assay type: functional, cell-based; how it was run: as §1
[4] = Growth inhibition of human SH-SY5Y cells after 72 hrs by MTT assay; assay type: functional, cell-based; how it was run: as §1
[5] = Growth inhibition of human A549 cells after 72 hrs by MTT assay; assay type: functional, cell-based; how it was run: as §1
[6] = target: T1, DNA topoisomerase 1 (Homo sapiens); assay: Inhibition of DNA topoisomerase 1 (unknown origin) assessed as reduction in topoisomerase 1-DNA complex formation preincubated for 20 mins followed by supercoiled pBR322 plasmid DNA addition measured after 3 mins by electrophoretic mobility shift assay

SMILES | inhibition [1] [%] | inhibition [6] | IC50 ([2]; Homo sapiens, HeLa, 72 h) [µM] | IC50 ([3]; Homo sapiens, HepG2, 72 h) [µM] | IC50 ([4]; Homo sapiens, SH-SY5Y, 72 h) [µM] | IC50 ([5]; Homo sapiens, A549, 72 h) [µM] | IC50 ([2]; hela) [µM] | IC50 ([3]; hepg2) [µM] | IC50 ([4]; sh-sy5y) [µM] | IC50 ([5]; a549) [µM]
O=C1O[C@@]23C[C@@H](C=CC2=C1C(O)c1ccc(F)cc1)N1CCCC[C@@H]13 (stereo in doubt; 4a-2-b) |  |  |  |  |  |  | 12.7 | 10.1 | 19 | 5.09
N#Cc1ccc(C(O)C2=C3C=C[C@@H]4C[C@@]3(OC2=O)[C@H]2CCCCN42)cc1 (stereo in doubt; 4a-5-b) |  |  |  |  |  |  | 12.1 | 14.1 | 18.9 | 
O=C1O[C@@]23C[C@@H](C=CC2=C1C(O)c1ccc(Br)cc1)N1CCCC[C@@H]13 (stereo in doubt; 4a-4-b) |  |  |  |  |  |  |  | 14.1 | 22.3 | 6.3
O=C1O[C@@]23C[C@@H](C=CC2=C1C(O)c1ccc(F)cc1)N1CCCC[C@@H]13 (stereo in doubt; 4a-2-a) |  |  |  |  |  |  | 12.8 | 10 | 19.1 | 4.95
O=C1O[C@@]23C[C@@H](C=CC2=C1C(O)c1ccc(C(F)(F)F)cc1)N1CCCC[C@@H]13 (stereo in doubt; 4a-6) | 53.6 |  |  |  |  |  |  |  |  | 
O=C1O[C@@]23C[C@@H](C=CC2=C1C(O)c1ccc(C(F)(F)F)cc1)N1CCCC[C@@H]13 (stereo in doubt; 4a-6-b) |  |  |  |  |  |  | 9.08 | 2.57 | 8.62 | 3.01
O=C1O[C@@]23C[C@@H](C=CC2=C1C(O)c1ccc(Br)cc1)N1CCCC[C@@H]13 (stereo in doubt; 4a-4-a) |  |  |  |  |  |  | 12.8 |  | 22.4 | 6.24
O=C1O[C@@]23C[C@@H](C=CC2=C1C(O)c1ccc(C(F)(F)F)cc1)N1CCCC[C@@H]13 (stereo in doubt; 4a-6-a) |  |  |  |  |  |  | 8.8 | 2.23 | 8.27 | 2.78
O=C1O[C@@]23C[C@@H](C=CC2=C1C(O)c1ccc(F)cc1)N1CCCC[C@@H]13 (stereo in doubt; 4a-2) [listing 2 of 2 here] |  |  | 12.8 | 10.1 | 19.8 | 5.01 |  |  |  | 
O=C1O[C@@]23C[C@@H](C=CC2=C1C(O)c1ccc(Br)cc1)N1CCCC[C@@H]13 (stereo in doubt; 4a-4) [listing 2 of 2 here] |  |  | 12.8 | 14.1 | 22.3 | 6.32 |  |  |  | 
O=C1O[C@@]23C[C@@H](C=CC2=C1C(O)c1ccc(Cl)cc1)N1CCCC[C@@H]13 (stereo in doubt; 4a-3-a) |  |  |  |  |  |  | 12.5 | 13.1 | 20.1 | 6.18
N#Cc1ccc(C(O)C2=C3C=C[C@@H]4C[C@@]3(OC2=O)[C@H]2CCCCN42)cc1 (stereo in doubt; 4a-5) [listing 2 of 2 here] |  |  | 13 | 14.2 | 18.9 | 6.22 |  |  |  | 
N#Cc1ccc(C(O)C2=C3C=C[C@@H]4C[C@@]3(OC2=O)[C@H]2CCCCN42)cc1 (stereo in doubt; 4a-5-a) |  |  |  |  |  |  | 13.1 | 14.1 | 18.9 | 6.2
CSc1ccc(C(O)C2=C3C=C[C@@H]4C[C@@]3(OC2=O)[C@H]2CCCCN42)cc1 (some centres not stated) | 30.9 |  | 17.8 | 16.7 | 21 | 9.05 |  |  |  | 
O=C1O[C@@]23C[C@@H](C=CC2=C1C(O)c1ccc(Cl)cc1)N1CCCC[C@@H]13 (stereo in doubt; 4a-3) [listing 1 of 2 here] |  |  | 13 | 13 | 20 | 6.21 |  |  |  | 
COc1ccc(C(O)C2=C3C=C[C@@H]4C[C@@]3(OC2=O)[C@H]2CCCCN42)cc1 (some centres not stated) | 31.6 |  | 10 | 17.8 | 22.5 | 10 |  |  |  | 
O=C1O[C@@]23C[C@@H](C=CC2=C1C(O)c1ccc(Cl)cc1)N1CCCC[C@@H]13 (stereo in doubt; 4a-3-b) |  |  |  |  |  |  | 12.5 |  | 19.9 | 6.2

Now from value to compound, other results behind:

inhibition [1] [%] | inhibition [6] | SMILES | IC50 ([2]; Homo sapiens, HeLa, 72 h) [µM] | IC50 ([3]; Homo sapiens, HepG2, 72 h) [µM] | IC50 ([4]; Homo sapiens, SH-SY5Y, 72 h) [µM] | IC50 ([5]; Homo sapiens, A549, 72 h) [µM] | IC50 ([2]; hela) [µM] | IC50 ([3]; hepg2) [µM] | IC50 ([4]; sh-sy5y) [µM] | IC50 ([5]; a549) [µM]
43.1 |  | O=C1O[C@@]23C[C@@H](C=CC2=C1C(O)c1ccc([N+](=O)[O-])cc1[N+](=O)[O-])N1CCCC[C@@H]13 (some centres not stated) | 7.11 | 5.98 | 8.71 | 11.5 |  |  |  | 
35.3 |  | O=C1O[C@@]23C[C@@H](C=CC2=C1C(O)c1cccc(Cl)c1)N1CCCC[C@@H]13 (some centres not stated) | 15.6 | 17.8 | 27.8 | 11.1 |  |  |  | 
34.9 |  | O=C1O[C@@]23C[C@@H](C=CC2=C1C(O)c1cccc(F)c1)N1CCCC[C@@H]13 (some centres not stated) | 16.8 | 16.1 | 27.1 | 8.01 |  |  |  | 
38.4 |  | N#Cc1ccccc1C(O)C1=C2C=C[C@@H]3C[C@@]2(OC1=O)[C@H]1CCCCN31 (some centres not stated) | 14.9 | 11.1 | 21.9 | 7.01 |  |  |  | 
34.7 |  | N#Cc1cccc(C(O)C2=C3C=C[C@@H]4C[C@@]3(OC2=O)[C@H]2CCCCN42)c1 (some centres not stated) | 15.6 | 17.9 | 24.9 | 7.08 |  |  |  | 
45.7 |  | N#Cc1ccc(C(O)C2=C3C=C[C@@H]4C[C@@]3(OC2=O)[C@H]2CCCCN42)cc1 (stereo in doubt; 4a-5) [listing 1 of 2 here] |  |  |  |  |  |  |  | 
47.1 |  | O=C1O[C@@]23C[C@@H](C=CC2=C1C(O)c1ccc(Br)cc1)N1CCCC[C@@H]13 (stereo in doubt; 4a-4) [listing 1 of 2 here] |  |  |  |  |  |  |  | 
42.3 |  | O=C1O[C@@]23C[C@@H](C=CC2=C1C(O)c1ccccc1F)N1CCCC[C@@H]13 (some centres not stated) | 13 | 10.1 | 22 | 6.89 |  |  |  | 
37.4 |  | O=C1O[C@@]23C[C@@H](C=CC2=C1C(O)c1ccc(F)cc1F)N1CCCC[C@@H]13 (some centres not stated) | 14.9 | 13.6 | 22.1 | 5.18 |  |  |  | 
24 |  | O=C1O[C@@]23C[C@@H](C=CC2=C1C(O)c1ccccc1)N1CCCC[C@@H]13 (some centres not stated) | 21.4 | 20.1 | 25.4 | 7.05 |  |  |  | 
49.8 |  | O=C1O[C@@]23C[C@@H](C=CC2=C1C(O)c1ccc(F)cc1)N1CCCC[C@@H]13 (stereo in doubt; 4a-2) [listing 1 of 2 here] |  |  |  |  |  |  |  | 
39.2 |  | O=C1O[C@@]23C[C@@H](C=CC2=C1C(O)c1ccccc1Br)N1CCCC[C@@H]13 (some centres not stated) | 12.7 | 12.6 | 23.1 | 7.11 |  |  |  | 
 | Dose-dependent effect | O=C1O[C@@]23C[C@@H](C=CC2=C1[C@@H](O)c1ccc([N+](=O)[O-])cc1)N1CCCC[C@@H]13 | 7.99 | 4.01 | 8.52 | 1.98 |  |  |  | 
42.4 |  | O=C1O[C@@]23C[C@@H](C=CC2=C1C(O)c1ccccc1Cl)N1CCCC[C@@H]13 (some centres not stated) | 10.4 | 9.16 | 19.9 | 7.01 |  |  |  | 
34.7 |  | O=C1O[C@@]23C[C@@H](C=CC2=C1C(O)c1cccc(Br)c1)N1CCCC[C@@H]13 (some centres not stated) | 19.1 | 15.1 | 20.2 | 9.01 |  |  |  | 
40.6 |  | O=C1O[C@@]23C[C@@H](C=CC2=C1C(O)c1ccccc1[N+](=O)[O-])N1CCCC[C@@H]13 (some centres not stated) | 8.11 | 6.78 | 8.69 | 3.91 |  |  |  | 
27.1 |  | Cc1ccc(C(O)C2=C3C=C[C@@H]4C[C@@]3(OC2=O)[C@H]2CCCCN42)cc1 (some centres not stated) | 9.07 | 7.09 | 15.1 | 8.81 |  |  |  | 
36.2 |  | O=C1O[C@@]23C[C@@H](C=CC2=C1C(O)c1cccc([N+](=O)[O-])c1)N1CCCC[C@@H]13 (some centres not stated) | 9.98 | 6.77 | 8.7 | 4.04 |  |  |  | 
31.8 |  | O=C1O[C@@]23C[C@@H](C=CC2=C1C(O)c1ccc(O)cc1)N1CCCC[C@@H]13 (some centres not stated) | 18.9 | 17.1 | 23 | 6.99 |  |  |  | 
48.9 |  | O=C1O[C@@]23C[C@@H](C=CC2=C1C(O)c1ccc(Cl)cc1)N1CCCC[C@@H]13 (stereo in doubt; 4a-3) [listing 2 of 2 here] |  |  |  |  |  |  |  | 
